Active and inactive are the calls of the source. The rule behind the calls is not given here.
Columns and labels:
Mus musculus = test: Toxicity in nude mouse xenografted with human HCT116 cells assessed as body weight loss at 50 mg/kg/day, ip administered bid for 21 days; format: functional, organism-based; details: Epithelial cell, time 21.0 day
In short: (§1)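 HCT116 cells were inoculated into nude mice to form xenografts. Dosing was intraperitoneal at 50 mg/kg/day for 21 consecutive days. Evodiamine was given at the same dosage as the comparator. Tumor growth and body weight after implantation were tracked, and data are reported as mean ± SEM.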

[1] = target: T1, DNA topoisomerase 1 (Homo sapiens) (UniProt P11387); test: Inhibition of TOP1 (unknown origin) assessed as decrease in relaxation of supercoiled DNA using supercoiled plasmid DNA at 500 uM relative to camptothecin
T1 sequence (whole entry): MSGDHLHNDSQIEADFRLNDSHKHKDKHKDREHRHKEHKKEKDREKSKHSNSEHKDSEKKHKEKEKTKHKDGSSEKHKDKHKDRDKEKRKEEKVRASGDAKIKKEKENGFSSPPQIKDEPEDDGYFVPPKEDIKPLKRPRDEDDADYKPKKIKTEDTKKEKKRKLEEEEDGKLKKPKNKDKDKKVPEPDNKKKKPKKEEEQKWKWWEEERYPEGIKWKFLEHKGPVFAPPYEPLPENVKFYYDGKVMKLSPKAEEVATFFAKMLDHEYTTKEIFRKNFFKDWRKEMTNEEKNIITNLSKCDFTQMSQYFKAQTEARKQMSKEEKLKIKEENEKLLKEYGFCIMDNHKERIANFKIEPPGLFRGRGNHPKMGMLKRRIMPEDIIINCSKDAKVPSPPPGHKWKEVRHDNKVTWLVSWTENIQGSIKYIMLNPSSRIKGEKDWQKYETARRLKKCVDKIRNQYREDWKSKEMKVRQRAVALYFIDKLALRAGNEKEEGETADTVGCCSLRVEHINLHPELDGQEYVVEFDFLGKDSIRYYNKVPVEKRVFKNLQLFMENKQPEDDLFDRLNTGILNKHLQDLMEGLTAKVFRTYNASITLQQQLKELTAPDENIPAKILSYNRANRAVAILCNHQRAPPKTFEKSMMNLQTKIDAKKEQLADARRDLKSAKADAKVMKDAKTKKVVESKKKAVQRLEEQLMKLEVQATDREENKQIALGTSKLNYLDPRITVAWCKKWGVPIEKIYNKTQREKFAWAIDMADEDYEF
In short: (§2)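 Top1-mediated relaxation of supercoiled DNA was tested with compounds at 500 μM and 100 μM. Camptothecin served as the positive control.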

HCT-116 [2] = test: Induction of apoptosis in human HCT116 cells assessed as increase in bax protein expression at 0.03 to 1.5 uM after 24 hrs by Western blot analysis; format: functional, cell-based; details: dose 0.03-1.5 µM
In short: (§3)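 HCT116 cells were exposed to various concentrations for 24 h. Lysates were then probed by western blot for caspase-9, caspase-3, Bcl-2, Bax and cytochrome C.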

HCT-116 [3] = test: Induction of apoptosis in human HCT116 cells assessed as decrease in Bcl-2 protein expression at 0.03 to 1.5 uM after 24 hrs by Western blot analysis; format: functional, cell-based; details: dose 0.03-1.5 µM; in short: as §3
HCT-116 [4] = test: Induction of apoptosis in human HCT116 cells assessed as increase in caspase-3 expression after 24 hrs by Western blot analysis; format: functional, cell-based; details: dose 0.03-1.5 µM; in short: as §3
[5] = target: T1, DNA topoisomerase 1 (Homo sapiens); test: Inhibition of TOP1 (unknown origin) assessed as decrease in relaxation of supercoiled DNA using supercoiled plasmid DNA at 100 uM relative to camptothecin; in short: as §2
[6] = target: DNA topoisomerase 2-alpha (Homo sapiens) (UniProt P11388); test: Inhibition of TOP2 (unknown origin) assessed as fractured DNA fragments using supercoiled plasmid DNA at 250 uM
In short: (§4)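 Purified Top2 was incubated with DNA and compounds at 250 μM and 100 μM. The read-out was the appearance of fractured DNA fragments, with etoposide as the positive control.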

HCT-116 [7] = test: Induction of apoptosis in human HCT116 cells assessed as increase in caspase-9 expression after 24 hrs by Western blot analysis; format: functional, cell-based; details: dose 0.03-1.5 µM; in short: as §3
[8] = target: DNA topoisomerase 2-alpha (Homo sapiens) (UniProt P11388); test: Inhibition of TOP2 (unknown origin) assessed as fractured DNA fragments using supercoiled plasmid DNA at 50 uM relative to etoposide
[9] = target: DNA topoisomerase 2-alpha (Homo sapiens) (UniProt P11388); test: Inhibition of TOP2 (unknown origin) assessed as fractured DNA fragments using supercoiled plasmid DNA at 100 uM relative to etoposide; in short: as §4
HCT-116 [10] = test: Antitumor activity against human HCT116 cells xenografted in nude mice assessed as tumor growth inhibition at 50 mg/kg/day, ip administered bid for 21 days relative to control; format: functional, organism-based; details: time 21.0 day; in short: as §1
HCT-116 [11] = test: Induction of apoptosis in human HCT116 cells assessed as increase in cytochrome c expression after 24 hrs by Western blot analysis; format: functional, cell-based; details: dose 0.03-1.5 µM; in short: as §3
HCT-116 [12] = test: Induction of cell cycle arrest in human HCT-116 cells assessed as accumulation at S phase at 0.15 uM after 24 hrs by propidium iodide staining based flow cytometric analysis (reference value: 39.06%); format: functional
[13] = Antiproliferative activity against human MDA-MB-231 cells assessed as growth inhibition by CCK8 assay; format: functional, cell-based, Epithelial cell; details: epithelial cell
HCT-116 [14] = test: Induction of cell cycle arrest in human HCT-116 cells assessed as accumulation at S phase at 0.03 uM after 48 hrs by propidium iodide staining based flow cytometric analysis (reference value: 40.6%); format: functional
HCT-116 [15] = test: Induction of apoptosis in human HCT116 cells at 0.03 uM after 48 hrs by annexin V-FITC/propidium iodide staining based flow cytometry (RVB = 6.77%); format: functional
In short: (§5)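 HCT116 cells were treated at 0.03, 0.15, 0.75 or 1.5 μM for 48 h. They were then stained with Annexin V/PI and analysed by flow cytometry, and apoptotic cells were reported as a percentage. An untreated control was run alongside.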

HCT-116 [16] = test: Induction of cell cycle arrest in human HCT-116 cells assessed as accumulation at S phase at 0.15 uM after 48 hrs by propidium iodide staining based flow cytometric analysis (reference value: 40.6%); format: functional
HCT-116 [17] = test: Induction of apoptosis in human HCT116 cells at 1.5 uM after 48 hrs by annexin V-FITC/propidium iodide staining based flow cytometry (RVB = 6.77%); format: functional; in short: as §5
HCT-116 [18] = test: Induction of cell cycle arrest in human HCT-116 cells assessed as accumulation at G1 phase at 0.15 uM after 48 hrs by propidium iodide staining based flow cytometric analysis (reference value: 34.38%); format: functional
HCT-116 [19] = test: Induction of cell cycle arrest in human HCT-116 cells assessed as accumulation at G2/M phase at 0.15 uM after 24 hrs by propidium iodide staining based flow cytometric analysis (reference value: 27.78%); format: functional
HCT-116 [20] = test: Induction of cell cycle arrest in human HCT-116 cells assessed as accumulation at G2/M phase at 0.75 uM after 24 hrs by propidium iodide staining based flow cytometric analysis (reference value: 27.78%); format: functional
HCT-116 [21] = test: Induction of cell cycle arrest in human HCT-116 cells assessed as accumulation at G1 phase at 0.03 uM after 24 hrs by propidium iodide staining based flow cytometric analysis (reference value: 33.16%); format: functional
HCT-116 [22] = test: Induction of cell cycle arrest in human HCT-116 cells assessed as accumulation at G1 phase at 0.75 uM after 48 hrs by propidium iodide staining based flow cytometric analysis (reference value: 34.38%); format: functional
HCT-116 [23] = test: Induction of apoptosis in human HCT116 cells at 0.15 uM after 48 hrs by annexin V-FITC/propidium iodide staining based flow cytometry (RVB = 6.77%); format: functional; in short: as §5
HCT-116 [24] = test: Induction of apoptosis in human HCT116 cells at 0.75 uM after 48 hrs by annexin V-FITC/propidium iodide staining based flow cytometry (RVB = 6.77%); format: functional; in short: as §5
[25] = Antiproliferative activity against human A549 cells assessed as growth inhibition by CCK8 assay; format: functional, cell-based, Epithelial cell; details: epithelial cell
HCT-116 [26] = test: Induction of cell cycle arrest in human HCT-116 cells assessed as accumulation at G2/M phase at 0.15 uM after 48 hrs by propidium iodide staining based flow cytometric analysis (reference value: 25.01%); format: functional
HCT-116 [27] = test: Induction of cell cycle arrest in human HCT-116 cells assessed as accumulation at G1 phase at 0.03 uM after 48 hrs by propidium iodide staining based flow cytometric analysis (reference value: 34.38%); format: functional
HCT-116 [28] = test: Induction of cell cycle arrest in human HCT-116 cells assessed as accumulation at G1 phase at 0.75 uM after 24 hrs by propidium iodide staining based flow cytometric analysis (reference value: 33.16%); format: functional
HCT-116 [29] = test: Induction of cell cycle arrest in human HCT-116 cells assessed as accumulation at S phase at 0.75 uM after 48 hrs by propidium iodide staining based flow cytometric analysis (reference value: 40.6%); format: functional
HCT-116 [30] = test: Induction of cell cycle arrest in human HCT-116 cells assessed as accumulation at G2/M phase at 0.03 uM after 24 hrs by propidium iodide staining based flow cytometric analysis (reference value: 27.78%); format: functional
HCT-116 [31] = test: Induction of cell cycle arrest in human HCT-116 cells assessed as accumulation at G2/M phase at 0.75 uM after 48 hrs by propidium iodide staining based flow cytometric analysis (reference value: 25.01%); format: functional
HCT-116 [32] = test: Induction of cell cycle arrest in human HCT-116 cells assessed as accumulation at S phase at 0.75 uM after 24 hrs by propidium iodide staining based flow cytometric analysis (reference value: 39.06%); format: functional
HCT-116 [33] = test: Induction of cell cycle arrest in human HCT-116 cells assessed as accumulation at G1 phase at 0.15 uM after 24 hrs by propidium iodide staining based flow cytometric analysis (reference value: 33.16%); format: functional
HCT-116 [34] = test: Induction of cell cycle arrest in human HCT-116 cells assessed as accumulation at G2/M phase at 0.03 uM after 48 hrs by propidium iodide staining based flow cytometric analysis (reference value: 25.01%); format: functional
HCT-116 [35] = test: Induction of cell cycle arrest in human HCT-116 cells assessed as accumulation at S phase at 0.03 uM after 24 hrs by propidium iodide staining based flow cytometric analysis (reference value: 39.06%); format: functional
[36] = Antiproliferative activity against human HCT116 cells assessed as growth inhibition by CCK8 assay; format: functional, cell-based, Epithelial cell; details: epithelial cell

Sequence of DNA topoisomerase 2-alpha (Homo sapiens) (P11388 whole entry, the tested form may be a part): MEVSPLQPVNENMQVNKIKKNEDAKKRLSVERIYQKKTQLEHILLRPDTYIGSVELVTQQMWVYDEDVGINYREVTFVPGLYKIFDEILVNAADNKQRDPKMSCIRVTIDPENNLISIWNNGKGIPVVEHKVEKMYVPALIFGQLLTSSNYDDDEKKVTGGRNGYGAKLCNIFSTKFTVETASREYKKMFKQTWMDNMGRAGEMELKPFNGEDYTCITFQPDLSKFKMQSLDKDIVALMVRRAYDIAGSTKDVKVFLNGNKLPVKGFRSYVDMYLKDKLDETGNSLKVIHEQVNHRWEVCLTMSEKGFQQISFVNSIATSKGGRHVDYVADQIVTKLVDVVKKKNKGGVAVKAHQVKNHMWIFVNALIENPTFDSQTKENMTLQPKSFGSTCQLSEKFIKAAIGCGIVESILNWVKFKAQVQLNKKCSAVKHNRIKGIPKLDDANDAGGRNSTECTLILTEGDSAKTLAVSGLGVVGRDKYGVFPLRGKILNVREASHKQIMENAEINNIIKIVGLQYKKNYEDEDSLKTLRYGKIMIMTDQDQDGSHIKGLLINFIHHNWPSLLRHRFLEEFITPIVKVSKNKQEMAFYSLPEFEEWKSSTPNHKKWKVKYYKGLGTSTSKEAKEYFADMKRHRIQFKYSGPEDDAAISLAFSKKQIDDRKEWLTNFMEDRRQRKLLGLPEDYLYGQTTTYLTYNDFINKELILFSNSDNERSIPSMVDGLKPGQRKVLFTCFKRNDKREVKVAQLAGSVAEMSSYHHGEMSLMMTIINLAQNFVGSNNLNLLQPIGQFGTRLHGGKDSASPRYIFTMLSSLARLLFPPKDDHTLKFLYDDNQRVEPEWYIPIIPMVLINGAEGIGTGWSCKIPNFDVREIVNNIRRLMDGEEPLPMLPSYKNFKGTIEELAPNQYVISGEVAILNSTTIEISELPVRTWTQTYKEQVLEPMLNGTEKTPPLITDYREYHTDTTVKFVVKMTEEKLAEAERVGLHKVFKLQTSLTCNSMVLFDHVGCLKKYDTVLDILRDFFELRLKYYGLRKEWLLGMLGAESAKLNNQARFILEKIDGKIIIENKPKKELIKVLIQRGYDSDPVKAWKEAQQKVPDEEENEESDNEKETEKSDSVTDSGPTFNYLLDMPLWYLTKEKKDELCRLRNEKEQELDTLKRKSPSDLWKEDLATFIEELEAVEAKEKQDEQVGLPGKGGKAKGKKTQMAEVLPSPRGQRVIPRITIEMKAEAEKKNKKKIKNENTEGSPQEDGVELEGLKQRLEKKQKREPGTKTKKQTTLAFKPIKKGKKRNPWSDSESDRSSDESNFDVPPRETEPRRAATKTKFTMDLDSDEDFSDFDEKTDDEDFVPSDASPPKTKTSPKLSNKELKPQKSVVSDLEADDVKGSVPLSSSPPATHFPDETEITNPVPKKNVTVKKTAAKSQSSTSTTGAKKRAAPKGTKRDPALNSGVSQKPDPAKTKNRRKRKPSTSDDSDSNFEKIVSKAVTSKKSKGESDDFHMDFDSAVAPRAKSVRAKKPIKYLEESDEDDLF

## COc1ccc2[nH]c3c(c2c1)CCN(C(=O)CCc1ccccc1)C3c1ccc(Cl)c(Cl)c1 (stereo in doubt; 45) [listing 1 of 2 here]
Mus musculus
  Activity: Active
[1]
  inhibition: Active
HCT-116 [2]
  Activity: Active
HCT-116 [3]
  Activity: Active
HCT-116 [4]
  Activity: Active
[5]
  inhibition: Active
[6]
  inhibition: Active
HCT-116 [7]
  Activity: Active
[8]
  inhibition: Active
[9]
  inhibition: Active
HCT-116 [10]
  Activity: Active
HCT-116 [11]
  Activity: Dose-Dependent Effect

## COc1ccc2[nH]c3c(c2c1)CCN(C(=O)CCc1ccccc1)C3c1ccc(Cl)c(Cl)c1 (stereo in doubt; 45) [listing 2 of 2 here]
HCT-116 [12]
  Activity: 19.86%
[13]
  IC50: 160 nM
HCT-116 [14]
  Activity: 20.81%
HCT-116 [15]
  Activity: 10.11%
HCT-116 [16]
  Activity: 4.78%
HCT-116 [17]
  Activity: 30.98%
HCT-116 [18]
  Activity: 2.19%
HCT-116 [19]
  Activity: 78.12%
HCT-116 [20]
  Activity: 88.37%
HCT-116 [21]
  Activity: 32.45%
HCT-116 [22]
  Activity: 2.06%
HCT-116 [23]
  Activity: 13.46%
HCT-116 [24]
  Activity: 25.43%
[25]
  IC50: 760 nM
HCT-116 [26]
  Activity: 93.03%
HCT-116 [27]
  Activity: 11.27%
HCT-116 [28]
  Activity: 1.2%
HCT-116 [29]
  Activity: 4.79%
HCT-116 [30]
  Activity: 32.12%
HCT-116 [31]
  Activity: 93.15%
HCT-116 [32]
  Activity: 10.43%
HCT-116 [33]
  Activity: 2.02%
HCT-116 [34]
  Activity: 67.92%
HCT-116 [35]
  Activity: 35.43%
[36]
  IC50: 160 nM

Reference: ChEMBL document CHEMBL4813998, “Structural simplification of evodiamine: Discovery of novel tetrahydro-β-carboline derivatives as potent antitumor agents” (Bioorg Med Chem Lett, 2021)
